Laboratory results: ChEMBL document CHEMBL1138602, “Discovery of sodium 6-[(5-chloro-2-{[(4-chloro-2-fluorophenyl)methyl]oxy}phenyl)methyl]-2-pyridinecarboxylate (GSK269984A) an EP(1) receptor antagonist for the treatment of inflammatory pain” (Bioorg Med Chem Lett, 2009)
Calls of active or inactive are those of the source. No cut-off for these calls is given here.

What was measured:
[1] = test system: Hepatocyte; assay: Intrinsic clearance in human hepatocytes measured per gram of liver at 0.15 to 0.2 X 10^6 cells/ml cell density; assay type: ADME, cell-based
In short: (§1)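 Intrinsic clearance in hepatocytes expressed as mL/min/g liver. Cell densities were 0.15–0.2 × 10^6 cells/mL or 0.54–0.7 × 10^6 cells/mL.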

[2] = Drug level in mouse brain at 0.5 mg/kg/hr administered by infusion for 12 hrs; assay type: ADME, organism-based; details: intravenous, read-out: Drug uptake
In short: (§2)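 Steady-state 12 h infusion at 5 mL/kg/h to reach a target dose of 0.5 mg/kg/h; blood and brain concentrations measured. Data are the mean from three animals.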

[3] = target: T1, Cytochrome P450 1A2 (Homo sapiens, UniProt P05177); assay: Inhibition of human CYP1A2; assay type: ADME
T1 sequence (P05177 whole entry): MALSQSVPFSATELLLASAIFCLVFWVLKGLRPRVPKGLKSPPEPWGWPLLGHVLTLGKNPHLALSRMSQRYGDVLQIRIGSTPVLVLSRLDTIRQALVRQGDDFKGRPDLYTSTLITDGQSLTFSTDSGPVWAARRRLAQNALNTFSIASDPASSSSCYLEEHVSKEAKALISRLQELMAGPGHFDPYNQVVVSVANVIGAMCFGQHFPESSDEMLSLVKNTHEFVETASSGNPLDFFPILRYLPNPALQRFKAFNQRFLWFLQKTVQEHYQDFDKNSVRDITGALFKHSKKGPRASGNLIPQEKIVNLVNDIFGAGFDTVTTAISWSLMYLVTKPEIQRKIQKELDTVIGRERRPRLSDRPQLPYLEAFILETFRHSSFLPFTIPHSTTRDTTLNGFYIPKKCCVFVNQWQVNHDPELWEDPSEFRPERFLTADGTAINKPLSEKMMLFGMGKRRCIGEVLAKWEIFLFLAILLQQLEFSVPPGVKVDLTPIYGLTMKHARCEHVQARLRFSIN
In short: (§3)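 Inhibition of metabolism of fluorometric substrates (Cypex protocol); IC50 values are the mean of three experiments ± standard deviation.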

[4] = target: T2, Prostaglandin E2 receptor EP1 subtype (Homo sapiens, UniProt P34995); assay: Antagonist activity at human recombinant EP1 receptor expressed in CHO cells assessed as inhibition of PGE2-mediated intracellular calcium mobilization by FLIPR method; assay type: functional, cell-based
T2 sequence (P34995 whole entry): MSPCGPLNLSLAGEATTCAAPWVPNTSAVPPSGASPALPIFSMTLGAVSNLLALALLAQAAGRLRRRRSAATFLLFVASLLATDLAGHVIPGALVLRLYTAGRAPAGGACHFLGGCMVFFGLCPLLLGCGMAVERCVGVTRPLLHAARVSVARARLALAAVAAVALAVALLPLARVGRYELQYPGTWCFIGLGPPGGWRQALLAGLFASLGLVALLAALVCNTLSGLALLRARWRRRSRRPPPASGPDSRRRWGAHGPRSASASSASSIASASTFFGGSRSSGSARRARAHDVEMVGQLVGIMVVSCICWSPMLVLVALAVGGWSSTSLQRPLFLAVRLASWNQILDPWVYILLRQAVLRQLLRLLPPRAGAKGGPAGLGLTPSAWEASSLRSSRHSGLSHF
In short: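 CHO cells recombinantly overexpressing human EP1 receptor; antagonism measured as block of PGE2-mediated intracellular Ca2+ mobilization. Values are the mean of at least three experiments with standard deviations.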

[5] = Drug level in blood of complete Freund's adjuvant induced rat inflammatory pain model at 10 mg/kg, bid measured after 1 hr on day 5; assay type: ADME, organism-based; set-up: dose 10 mg/kg; details: read-out: Drug uptake
In short: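 Satellite group dosed at 10 mg/kg b.i.d. for 5 days; blood sampled 1 h post-dose on day 1 and on day 5.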

[6] = test system: Rattus norvegicus; assay: Antianalgesic activity against complete Freund's adjuvant-induced rat inflammatory pain in rat assessed as reversal of hypersensitivity at 10 mg/kg, po bid for 5 days measured on day 5 after 1 hr; assay type: functional, organism-based; set-up: dose 10 mg/kg
[7] = Intrinsic clearance in cynomolgus monkey hepatocytes measured per gram of liver at 0.15 to 0.2 X 10^6 cells/ml cell density; assay type: ADME, cell-based, Macaca fascicularis, Hepatocyte; in short: as §1
[8] = Solubility in FaSSIF after 0.5 hrs; assay type: physicochemical
In short: (§4)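 Solubility determined in water, FaSSIF and FeSSIF, all read at the 0.5 h time point.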

[9] = Drug level in rat brain at 0.5 mg/kg/hr administered by infusion for 1 hrs; assay type: ADME, organism-based; details: intravenous, read-out: Drug uptake
In short: (§5)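 Rat given a 1 h infusion; blood and brain concentrations measured.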

[10] = Solubility in FeSSIF after 0.5 hrs; assay type: physicochemical; in short: as §4
[11] = Volume of distribution at steady state in Beagle dog at 1 mg/kg administered by intravenous infusion for 1 hr; assay type: ADME, organism-based, Canis lupus familiaris; set-up: dose 1 mg/kg, route intravenous; details: in vivo, read-out: Vdss
[12] = Lipophilicity, log D at pH 7.4; assay type: physicochemical; details: buffer
[13] = target: Cytochrome P450 2C19 (Homo sapiens, UniProt P33261); assay: Inhibition of human CYP2C19; assay type: ADME; in short: as §3
[14] = test system: Hepatocyte; assay: Intrinsic clearance in human hepatocytes measured per gram of liver at 0.54 to 0.7 X 10^6 cells/ml cell density; assay type: ADME, cell-based; in short: as §1
[15] = Clearance in Beagle dog blood at 1 mg/kg administered by intravenous infusion for 1 hr; assay type: ADME, organism-based, Canis lupus familiaris; set-up: dose 1 mg/kg, route intravenous
In short: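 Intravenous administration as a 1 h infusion of a 1 mg/kg dose. Rats were male Sprague-Dawley; dogs were beagle; monkeys were cynomolgus. Blood clearance, Vss and half-life determined.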

[16] = Drug level in rat blood at 0.5 mg/kg/hr administered by infusion for 1 hrs; assay type: ADME, organism-based; details: intravenous, read-out: Drug uptake; in short: as §5
[17] = Ratio of drug level in brain to blood of rat at 0.5 mg/kg/hr administered by infusion for 1 hrs; details: brain and blood, intravenous
[18] = Ratio of drug level in brain to blood in complete Freund's adjuvant-induced rat inflammatory pain model at 10 mg/kg, po administered after 23 hrs of adjuvant challenge measured after 1 hr; assay type: ADME, organism-based; set-up: dose 10 mg/kg, route oral; details: brain and blood
In short: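 Rat CFA inflammatory pain model: oral dosing at 1, 3 or 10 mg/kg 23 h after intraplantar adjuvant; blood and brain sampled 1 h post-dose from the same animal; Br:Bl ratio is the mean from three animals.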

[19] = Drug level in brain of complete Freund's adjuvant-induced rat inflammatory pain model at 1 mg/kg, po administered after 23 hrs of adjuvant challenge measured after 1 hr; assay type: ADME, organism-based; set-up: dose 1 mg/kg, route oral; details: read-out: Drug uptake
In short: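 CFA rat study: oral doses of 1, 3 or 10 mg/kg given 23 h after intraplantar adjuvant, samples 1 h post-dose. Blood values are the mean from seven animals. Brain values are the mean from three animals.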

[20] = Permeability from apical to basolateral side of dog MDCK2 cells over expressing MDR1 after 1 hr; assay type: ADME, cell-based, Canis lupus familiaris, MDCK-II; details: MDCK-MDR1, read-out: permeability
In short: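 MDCKII-MDR1 Pgp permeability assay; apical-to-basolateral Pexact permeability in nm/s, with efflux ratio also determined.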

[21] = target: Prostacyclin receptor (Homo sapiens, UniProt P43119); assay: Inhibition of IP receptor
[22] = Volume of distribution at steady state in Sprague-Dawley rat at 1 mg/kg administered by intravenous infusion for 1 hr; assay type: ADME, organism-based; set-up: dose 1 mg/kg, route intravenous; details: in vivo, read-out: Vdss
[23] = target: Cytochrome P450 2C9 (Homo sapiens, UniProt P11712); assay: Inhibition of human CYP2C9; assay type: ADME; in short: as §3
[24] = target: T2, Prostaglandin E2 receptor EP1 subtype; assay: Antagonist activity at human recombinant EP1 receptor expressed in CHO cells assessed as luciferase activity by Schild assay; assay type: functional, cell-based; details: read-out: pA2 (converted)
[25] = Drug level in rat blood at 0.5 mg/kg/hr administered by infusion for 12 hrs; assay type: ADME, organism-based; details: intravenous, read-out: Drug uptake; in short: as §2

Chain of Cytochrome P450 2C9 (P11712 whole entry): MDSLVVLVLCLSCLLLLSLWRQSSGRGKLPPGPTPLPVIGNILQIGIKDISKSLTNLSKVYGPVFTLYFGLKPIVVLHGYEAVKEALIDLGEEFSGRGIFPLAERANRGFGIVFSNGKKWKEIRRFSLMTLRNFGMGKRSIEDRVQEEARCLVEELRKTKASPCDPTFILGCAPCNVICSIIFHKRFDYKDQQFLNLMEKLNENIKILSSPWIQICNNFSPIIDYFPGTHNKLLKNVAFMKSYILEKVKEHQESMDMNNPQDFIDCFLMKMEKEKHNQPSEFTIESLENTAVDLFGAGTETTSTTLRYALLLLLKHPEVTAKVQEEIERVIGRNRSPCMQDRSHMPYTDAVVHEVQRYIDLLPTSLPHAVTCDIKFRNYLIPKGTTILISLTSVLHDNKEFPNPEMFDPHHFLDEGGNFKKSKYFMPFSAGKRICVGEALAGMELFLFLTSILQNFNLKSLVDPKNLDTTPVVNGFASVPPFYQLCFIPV
Chain of Cytochrome P450 2C19 (P33261 whole entry): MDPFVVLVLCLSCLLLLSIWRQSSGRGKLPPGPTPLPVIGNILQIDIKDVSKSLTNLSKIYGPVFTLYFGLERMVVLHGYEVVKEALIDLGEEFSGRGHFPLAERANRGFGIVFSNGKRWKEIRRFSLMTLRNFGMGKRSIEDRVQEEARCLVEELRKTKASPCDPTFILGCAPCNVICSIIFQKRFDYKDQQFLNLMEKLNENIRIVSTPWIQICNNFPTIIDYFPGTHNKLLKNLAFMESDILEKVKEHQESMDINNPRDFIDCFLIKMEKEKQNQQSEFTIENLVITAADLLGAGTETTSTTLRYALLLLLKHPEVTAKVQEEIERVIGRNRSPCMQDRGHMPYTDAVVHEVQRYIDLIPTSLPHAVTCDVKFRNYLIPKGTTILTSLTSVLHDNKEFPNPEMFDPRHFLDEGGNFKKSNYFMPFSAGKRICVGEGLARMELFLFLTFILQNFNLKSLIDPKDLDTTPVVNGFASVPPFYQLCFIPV
Chain of Prostacyclin receptor (P43119 whole entry, the tested form may be a part): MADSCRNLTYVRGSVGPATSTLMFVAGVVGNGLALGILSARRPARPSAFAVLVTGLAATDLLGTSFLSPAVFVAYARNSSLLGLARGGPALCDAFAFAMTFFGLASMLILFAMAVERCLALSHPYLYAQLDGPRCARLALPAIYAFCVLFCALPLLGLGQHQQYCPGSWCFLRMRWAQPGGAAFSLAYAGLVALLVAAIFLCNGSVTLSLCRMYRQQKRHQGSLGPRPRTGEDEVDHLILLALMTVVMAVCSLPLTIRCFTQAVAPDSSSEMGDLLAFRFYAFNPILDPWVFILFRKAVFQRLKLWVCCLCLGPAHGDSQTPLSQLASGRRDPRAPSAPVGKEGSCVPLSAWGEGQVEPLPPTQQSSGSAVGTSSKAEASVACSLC

O=C([O-])c1cccc(Cc2cc(Cl)ccc2OCc2ccc(Cl)cc2F)n1.[Na+]
CL [1]: 3.7 mL/min/g
concentration at 12 h [2]: 56 nM
IC50 [3]: 20 µM
Ki [4]: 0.00794 µM
concentration at 1 h [5]: 2610 nM
Activity [6]: Active
CL [7]: 4.8 mL/min/g
solubility at 0.5 h [8]: 60 µg/mL
concentration at 1 h [9]: 374 nM
solubility at 0.5 h [10]: 358 µg/mL
Vd [11]: 0.6 L/kg
logD [12]: 2.1
IC50 [13]: 85 µM
CL [14]: 0.7 mL/min/g
clearance [15]: 18 mL/min/kg
concentration at 1 h [16]: 1800 nM
Kp at 1 h [17]: 0.21
Kp at 1 h [18]: 0.39
concentration at 1 h [19]: 60 nM
Papp A→B at 1 h [20]: 70 ×10⁻⁶ cm/s
IC50 [21]: > 1 µM
Vd [22]: 2.1 L/kg
IC50 [23]: 8 µM
Kb [24]: 0.00794 µM
concentration at 12 h [25]: 955 nM
